Screening data (PubChem BioAssay)
ASAP1 inh: blocks human ASAP1-stimulated Arf1 GTP hydrolysis. 360,000 compounds, 0.19% hits. GDP FP detection. Q9ULH1. inhibition, % at 16.5 µM. AID 624377; in the data active means inhibition above about 25%;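 further: 0% = vehicle with enzyme and substrate and 100% = no enzyme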
Target sequence (Q9ULH1 325-724 limits assumed): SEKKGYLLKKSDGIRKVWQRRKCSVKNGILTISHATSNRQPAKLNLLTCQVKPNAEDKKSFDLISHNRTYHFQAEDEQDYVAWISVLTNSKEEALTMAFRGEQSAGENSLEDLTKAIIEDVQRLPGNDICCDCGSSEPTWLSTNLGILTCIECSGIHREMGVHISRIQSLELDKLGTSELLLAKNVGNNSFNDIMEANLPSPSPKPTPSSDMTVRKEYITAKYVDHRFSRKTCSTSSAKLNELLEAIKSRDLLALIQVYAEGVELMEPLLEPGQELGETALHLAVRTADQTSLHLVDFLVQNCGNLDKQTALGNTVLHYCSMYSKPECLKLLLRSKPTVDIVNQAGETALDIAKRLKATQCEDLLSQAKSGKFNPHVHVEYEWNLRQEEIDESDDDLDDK
ARFGAP1 inh: inhibits rat ARF GTPase activating protein 1 | 360,000 compounds, 0.26% hits | Q62848 | AID 651572 | Arfgap1-stimulated ARF1 GTP hydrolysis, GDP FP detection | inhibition, % at 16.5 µM;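 active means inhibition above a per-plate limit, mean inhibition of low control wells plus 3 SD, cut at about 25% in these data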;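 further: 0% = DMSO wells with enzyme and 100% = wells lacking Arfgap1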
Target sequence (Q62848 1-136 limits assumed): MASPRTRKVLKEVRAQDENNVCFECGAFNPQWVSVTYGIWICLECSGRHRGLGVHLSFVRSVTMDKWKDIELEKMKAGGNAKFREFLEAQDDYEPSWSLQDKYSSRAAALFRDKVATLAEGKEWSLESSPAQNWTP
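Material: rat Arfgap1 catalytic domain, aa 1-136; also added: human ARF1(Δ1-17)-GTP substrate; compound dosing: one concentration, 16.5 µM, DMSO 1.26%; incubation: GTP hydrolysis reaction 2 h at 25 °C; measured by: Tracer-displacement fluorescence polarization with EDTA stop, 620/688 nm; evaluation: % inhibition from polarization; repeats: one replicate per compound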
esBAF inh: inhibitors of esBAF chromatin remodeling in mouse ES cells | Bmi1-luciferase knock-in reporter, 24 h; 100% = twice the neutral-well signal | 350,000 compounds, 2% hits | reporter increase, % at 12.5 µM; in the data active means activation above about 40%; inconclusive means no clear call, values can overlap the other calls;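 further: 0% = median of the plate's neutral control wells and 100% = double that signal; a rise in the Bmi1 reporter signal indicates esBAF inhibition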
SMARCA2 activ: increases SMARCA2 function in MMTV reporter cells. activation, % at 9.1 µM. MG213 cells, MMTV-luciferase reporter, dexamethasone, overnight. 370,000 compounds, 1% hits. AID 652017; in the data active means activation above about 7.8%;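 further: 0% = vehicle wells and 100% = reference activator wells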
The depositor's hits bear a star; ? = inconclusive; nt = no result given. The list is not random: actives were taken first. Their share in the collection is about 2.6%.

SMILES | ASAP1 inh | ARFGAP1 inh | esBAF inh | SMARCA2 activ
Cc1cccc(-c2cc3nc(C)cc(C)n3n2)c1 | 3 | 9 | 66* | 5
C1=C(c2cc3ccccc3cn2)CCCC1 | 6 | 10 | 79* | 6
Cc1cc2c(cc1C)NC1=C(N2)OC(c2cccc(O)c2)C1=O (configuration not stated) | 1 | 17 | nt | 0
c1cc2cc(-c3c(-c4ccc5c(c4)OCO5)noc3-c3ccsc3)ccc2[nH]1 | 14 | 29* | 55* | 4
Cc1ccc(C(=O)Nc2cc3c(cc2Cl)OCCCO3)cc1 | 2 | 4 | 69* | 3
O=C(O)c1ccc(N/N=C/C2=Cc3ccccc3OC2)cc1 | 0 | -1 | 81* | 0
COCCNC(=O)C[C@@H]1C[C@H]2c3cc(NC(=O)CN(C)C)ccc3O[C@H]2[C@H](CO)O1 | nt | nt | -4 | nt
Cc1cccc2[nH]c(-c3ccc(NC(=O)c4ccco4)cc3)nc12 | 0 | 2 | 84* | 7
Cc1c(C)n(CCCN(C)C)c2ncnc(NCc3ccccc3)c12 | 2 | 11 | 4 | -1
Cc1cc(=O)n2c(nc3ccccc32)[nH]1 | 7 | -3 | nt | -2
CCOC(=O)c1ccc(Nc2ccc([N+](=O)[O-])cn2)cc1 | -10 | -13 | nt | 2
CCc1ccc(-c2cc(N)n(-c3ccccc3)n2)cc1 | -1 | 8 | 68* | 6
Fc1ccc(OCc2cc(-c3ccccc3)no2)cc1 | 7 | 2 | 57* | 4
CCCN(C)C[C@H]1Oc2cc(C#C[C@H](C)O)ccc2S(=O)(=O)N([C@@H](C)CO)C[C@H]1C | nt | nt | -5 | nt
Cc1csc(NC(=O)c2ccc(Br)s2)n1 | 4 | -6 | 57* | 1
O=C(CS(=O)(=O)c1ccccc1)Nc1nc2ccccc2s1 | -3 | 2 | 41* | 0
CSCC[C@@H](C(=O)O)N1Cc2ccccc2C1=O | 2 | 7 | 3 | 0
C/C=C/c1ccc2c(c1)O[C@@H](CN(C)C(=O)c1ccccc1F)[C@H](C)CN([C@H](C)CO)S2(=O)=O | nt | nt | 7 | nt
O=C(NC1CCC(O)CC1)c1ccc2c(c1)S(=O)(=O)N=C1CCCCCN12 (configuration not stated) | -1 | -11 | 46* | -1
C[C@@H]1CN([C@@H](C)CO)S(=O)(=O)c2ccc(C#CCN(C)C)cc2O[C@H]1CN(C)Cc1ccc(F)cc1 | nt | nt | -9 | nt
O=[N+]([O-])c1ccc(NN=Cc2ccc3c(c2)OCO3)nc1 | -4 | 1 | 93* | 4
CCNC(=O)C[C@H]1CC[C@@H]2[C@@H](COc3ccc(NC(=O)c4cc(C)on4)cc3C(=O)N2C)O1 | nt | nt | -2 | nt
CC(C)(C)N(Cc1ccccc1)C(=O)CN1C(=O)c2ccccc2C1=O | -10 | -2 | 46* | 2
C[C@H](CO)N1C[C@H](C)[C@@H](CN(C)Cc2ccc(C(=O)O)cc2)Oc2c(NS(C)(=O)=O)cccc2C1=O | nt | nt | 1 | nt
O=C(N/N=C/c1ccncc1)c1cccs1 | nt | nt | 19 | nt
SMILES | ASAP1 inh | ARFGAP1 inh | esBAF inh | SMARCA2 activ
COc1ccccc1OCCNC(=O)c1ccc2c(c1)OCCO2 | -12 | 4 | 8 | 2
O=C1c2ccccc2NC(c2ccc(Cl)cc2Cl)N1O (configuration not stated) | 4 | -3 | -2 | -1
COC(=O)C[C@@H]1CC[C@H]2[C@@H](COC[C@H](O)CN2C(=O)Nc2cccc(F)c2)O1 | nt | nt | 20 | nt
Cc1ccc(N2C(=O)c3ccc(N)cc3C2=O)cc1C | 12 | 5 | 89* | 1
COC(=O)c1c(-c2ccc(Br)cc2)noc1N | 4 | 1 | 56* | 0
O=C(NC1CCCCC1)c1cc(-c2ccc(O)cc2)on1 | 13 | -3 | 42* | 5
CC(C)OC(=O)CSc1nnnn1-c1ccc2c(c1)OCCO2 | -2 | -4 | 69* | 1
Cc1ccc(C)c(N2CCN(C(=O)CCc3nc(-c4ccccc4Br)no3)CC2)c1 | -6 | 3 | 43* | 2
CCOC(=O)c1sc(=NC(=O)c2cccc(Br)c2)n(C)c1C | -3 | -6 | 71* | 0
N/C(=N\OC(=O)c1cccs1)c1ccc(Cl)cc1 | 11 | 6 | 14 | 1
Cc1ccccc1Cn1ccc(-c2ccc3c(c2)OCO3)n1 | -1 | 13 | 60* | 2
O=C(Cn1cnc2ccccc2c1=O)NCc1ccc2c(c1)OCO2 | -2 | 9 | -9 | 1
O=C(C[C@@H]1CC[C@H]2[C@@H](COC[C@H](O)CN2C(=O)c2ccccn2)O1)NC1CCC1 | nt | nt | -7 | nt
Nc1ncn([C@@H]2O[C@H](CO)[C@@H](O)[C@H]2O)c(=O)n1 | 8 | 0 | 67* | 0
Cn1c(=NC(=O)COc2ccccc2)sc2cccc(F)c21 | 4 | 1 | 57* | 3
N#C/C(=C/c1ccc(N2CCCCC2)o1)C(=O)Nc1ccc(Cl)cc1 | 4 | -5 | 60* | 5
CC(=O)Nc1c(-c2ccc3ccccc3c2)nc2ccccn12 | -3 | 1 | 57* | 7
C[C@H]1CN([C@@H](C)CO)C(=O)c2cc(C#CC3CCCCC3)cnc2O[C@@H]1CN(C)C | nt | nt | -1 | nt
O=C(NCCn1cc(SCC(=O)N2CCOCC2)c2ccccc21)c1ccccc1 | 4 | 1 | 2 | 0
CCNC(=O)C[C@@H]1CC[C@H]2[C@@H](COc3ccc(NC(=O)Nc4cccc(F)c4)cc3C(=O)N2C)O1 | nt | nt | -3 | nt
COc1ccc2oc3ccccc3c(=O)c2c1 | -5 | -6 | 48* | 5
CC(C)NC(=O)Nc1ccc2c(c1)C(=O)N([C@@H](C)CO)C[C@@H](C)[C@@H](CN(C)Cc1ccc(C(F)(F)F)cc1)O2 | nt | nt | -4 | nt
Oc1[nH]c2ccccc2c1C=Nc1ccc2c(c1)OCO2 | -11 | -3 | 57* | 4
O=C(O)c1ccc(-c2nnc(-c3cccc(Br)c3)o2)cc1 | -1 | -4 | 71* | 1
CNC[C@H]1Oc2ccc(NS(=O)(=O)c3ccc(OC)cc3)cc2CC(=O)N([C@H](C)CO)C[C@H]1C | nt | nt | -2 | nt
SMILES | ASAP1 inh | ARFGAP1 inh | esBAF inh | SMARCA2 activ
Cc1ccc(NC(=O)Nc2ccc3c(c2)C(=O)N(C)[C@H]2CC[C@H](CC(=O)O)O[C@H]2CO3)cc1 | nt | nt | 3 | nt
COc1ccc(-c2c3c(nc4sc(C(=O)Nc5ccccc5)c(N)c24)CCC3)cc1 | 6 | 8 | 53* | -4
CO[C@H]1CN(C)C(=O)c2ccc(NC(=O)C3CCCC3)cc2OC[C@@H](C)N(C(=O)CC2CC2)C[C@H]1C | nt | nt | 1 | nt
O=C(COC(=O)c1c2c(nc3ccccc13)/C(=C\c1cccs1)CCC2)Nc1ccccc1 | 9 | 12 | nt | 6
Nc1c(C(=O)c2cccs2)oc2ccccc12 | 6 | 10 | 54* | 3
Clc1ccc(Cl)c2sc(N3CCOCC3)nc12 | 3 | -11 | 11 | -2
